Results as given in ChEMBL document CHEMBL3351269, “Phenylimidazoles as potent and selective inhibitors of coagulation factor XIa with in vivo antithrombotic activity” (J Med Chem, 2014).

Assays:
[1] = Anticoagulant activity in healthy human plasma assessed as concentration required to 2 fold prolong clotting time by aPTT assay; assay type: functional
How it was run: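 Citrated human plasma from healthy volunteers (one-tenth volume 0.11 M buffered citrate; spun 2000g, 10 min, kept on ice). Inhibitor from 10 mM DMSO stock, diluted in plasma, up to seven concentrations. aPTT with Alexin: plasma warmed 1 min at 37 °C, reagent added, CaCl2 2 min later. Duplicates, as ratio to baseline. EC2x by linear interpolation, as total plasma concentration.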

[2] = target: Coagulation factor IX (Homo sapiens, UniProt P00740); test: Inhibition of human coagulation factor 9a by spectrophotometric analysis
How it was run: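 Purified human factor IXa; buffer 50 mM Tris pH 7.4, 100 mM NaCl, 5 mM CaCl2, 0.5% PEG 8000, 2% DMSO; room temperature. Reaction started with enzyme added to substrate ± inhibitor, in excess substrate and inhibitor, for 10–120 min. Rate read as pNA A405 or AMC fluorescence. Duplicate IC50s from 8–11 concentrations; Ki = IC50/(1+[S]/Km), assuming competitive inhibition.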

[3] = target: Prothrombin (Homo sapiens, UniProt P00734); test: Inhibition of human coagulation thrombin using pyro-Glu-Pro-Argp-NA as substrate by spectrophotometric analysis
How it was run: (§1)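 Purified enzymes (α-thrombin; trypsin) in 100 mM sodium phosphate pH 7.5, 200 mM NaCl, 0.5% PEG 8000, 1% DMSO final, room temperature. Enzyme added last to substrate ± inhibitor, with substrate and inhibitor in excess. pNA release read at 405 nm over 10−120 min. IC50 from duplicate runs over 8−11 concentrations, then converted to Ki assuming competitive inhibition, using Km.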

[4] = target: Trypsin (Homo sapiens, UniProt P07477+P07478+P35030); test: Inhibition of human coagulation trypsin using N-benzoyl-Ile-Glu-(OH, OMe)-Gly-Arg-pNA as substrate by spectrophotometric analysis; assay type: protein assay; how it was run: as §1
[5] = system: Plasma; test: Anticoagulant activity in healthy human plasma assessed as prothrombin time by PT assay; assay type: functional
How it was run: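 Citrated healthy-volunteer plasma spiked with inhibitor (10 mM DMSO stock diluted in plasma, up to seven concentrations). PT with Thromboplastin C-Plus: plasma warmed 3 min at 37 °C before reagent was added. Duplicates, as mean ratio to baseline control. Concentration that doubles clotting time by linear interpolation, as total plasma concentration.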

[6] = target: Coagulation factor XI (Homo sapiens, UniProt P03951); test: Inhibition of human coagulation factor 11a using p-nitroaniline as substrate assessed as substrate hydrolysis at 37 degC by spectrophotometrically
How it was run: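 Purified human FXIa in 50 mM HEPES pH 7.4, 145 mM NaCl, 5 mM KCl, 0.1% PEG 8000, run at 37 °C, 1% DMSO final. Enzyme added last to substrate ± inhibitor, with substrate and inhibitor in excess. pNA release read at 405 nm. IC50 from duplicate 8–11-point series, converted to Ki assuming competitive inhibition, Ki = IC50/(1+[S]/Km).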

[7] = Inhibition of rabbit coagulation factor 11a using p-nitroaniline as substrate assessed as substrate hydrolysis by spectrophotometrically; parameters: species or system Oryctolagus cuniculus
[8] = target: T1, Coagulation factor X (Oryctolagus cuniculus, UniProt O19045); test: Inhibition of rabbit coagulation factor 10a using N-benzoyl-Ile-Glu-(OH, OMe)-Gly-Arg-pNA as substrate by spectrophotometric analysis
T1 sequence (O19045 whole entry): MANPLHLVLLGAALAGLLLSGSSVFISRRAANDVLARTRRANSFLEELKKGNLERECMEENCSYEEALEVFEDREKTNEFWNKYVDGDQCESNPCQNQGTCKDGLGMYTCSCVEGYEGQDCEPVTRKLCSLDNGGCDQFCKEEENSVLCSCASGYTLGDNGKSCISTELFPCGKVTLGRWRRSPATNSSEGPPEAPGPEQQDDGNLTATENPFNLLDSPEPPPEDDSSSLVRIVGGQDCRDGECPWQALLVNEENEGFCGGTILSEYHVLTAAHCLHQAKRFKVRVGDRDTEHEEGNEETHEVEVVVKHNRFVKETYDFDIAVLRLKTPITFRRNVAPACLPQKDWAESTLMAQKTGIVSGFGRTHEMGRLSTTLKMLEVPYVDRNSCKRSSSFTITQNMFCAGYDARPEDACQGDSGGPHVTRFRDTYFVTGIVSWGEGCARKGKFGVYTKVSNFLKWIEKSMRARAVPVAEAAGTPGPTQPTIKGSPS

[9] = target: T2, Coagulation factor VII (Oryctolagus cuniculus, UniProt P98139); test: Inhibition of rabbit coagulation factor 7a using H-(D)-Ile-Pro-Arg-pNA as substrate by spectrophotometric analysis
T2 sequence (P98139 whole entry): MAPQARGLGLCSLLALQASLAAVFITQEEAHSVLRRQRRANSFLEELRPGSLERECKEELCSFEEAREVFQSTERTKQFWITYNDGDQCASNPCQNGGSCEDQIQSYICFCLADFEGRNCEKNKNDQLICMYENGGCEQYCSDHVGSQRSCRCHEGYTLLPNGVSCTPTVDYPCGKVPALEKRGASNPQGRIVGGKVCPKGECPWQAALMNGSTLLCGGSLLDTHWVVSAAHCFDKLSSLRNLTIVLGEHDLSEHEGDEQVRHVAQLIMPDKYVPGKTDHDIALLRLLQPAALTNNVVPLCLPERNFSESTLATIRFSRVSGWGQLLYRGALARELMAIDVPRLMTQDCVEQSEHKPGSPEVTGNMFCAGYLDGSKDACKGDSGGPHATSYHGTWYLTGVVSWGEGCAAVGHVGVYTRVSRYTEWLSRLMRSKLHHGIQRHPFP

[10] = Inhibition of rabbit plasma kallikrein using H-D-Pro-Phe-Arg-pNA as substrate; assay type: cell-free, Oryctolagus cuniculus
[11] = Anticoagulant activity in rabbit plasma assessed as concentration required to 2 fold prolong clotting time by aPTT assay; assay type: functional, Oryctolagus cuniculus
[12] = Cmax in rabbit plasma at 0.5 mg/kg, iv; assay type: ADME, organism-based, Oryctolagus cuniculus; parameters: dose 0.5 mg/kg, route intravenous
How it was run: (§2)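 Single iv dose of 0.5 mg/kg in rabbits; concentrations measured in rabbit plasma.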

[13] = Volume of distribution at steady state in rabbit plasma at 0.5 mg/kg, iv; assay type: ADME, organism-based, Oryctolagus cuniculus; parameters: dose 0.5 mg/kg, route intravenous; settings: read-out: Vdss; how it was run: as §2
[14] = Half life in rabbit plasma at 0.5 mg/kg, iv; assay type: ADME, organism-based, Oryctolagus cuniculus; parameters: dose 0.5 mg/kg, route intravenous; how it was run: as §2
[15] = Mean residence time in rabbit plasma at 0.5 mg/kg, iv; assay type: ADME, organism-based, Oryctolagus cuniculus; parameters: dose 0.5 mg/kg, route intravenous; how it was run: as §2

Chain of Coagulation factor IX (P00740 47-191 limits assumed): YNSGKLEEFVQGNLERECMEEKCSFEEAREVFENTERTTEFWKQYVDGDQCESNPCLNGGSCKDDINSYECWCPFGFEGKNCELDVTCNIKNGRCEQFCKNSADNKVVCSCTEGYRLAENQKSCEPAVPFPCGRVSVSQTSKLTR
Chain of Coagulation factor IX (P00740 227-461 limits assumed): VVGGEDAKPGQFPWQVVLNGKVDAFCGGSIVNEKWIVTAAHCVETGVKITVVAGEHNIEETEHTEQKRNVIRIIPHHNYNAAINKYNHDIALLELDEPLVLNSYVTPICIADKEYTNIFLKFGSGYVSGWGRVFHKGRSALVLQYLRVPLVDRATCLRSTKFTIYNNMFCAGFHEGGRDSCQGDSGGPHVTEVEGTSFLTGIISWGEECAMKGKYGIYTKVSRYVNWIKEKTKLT
Chain of Coagulation factor XI (P03951 19-387 limits assumed): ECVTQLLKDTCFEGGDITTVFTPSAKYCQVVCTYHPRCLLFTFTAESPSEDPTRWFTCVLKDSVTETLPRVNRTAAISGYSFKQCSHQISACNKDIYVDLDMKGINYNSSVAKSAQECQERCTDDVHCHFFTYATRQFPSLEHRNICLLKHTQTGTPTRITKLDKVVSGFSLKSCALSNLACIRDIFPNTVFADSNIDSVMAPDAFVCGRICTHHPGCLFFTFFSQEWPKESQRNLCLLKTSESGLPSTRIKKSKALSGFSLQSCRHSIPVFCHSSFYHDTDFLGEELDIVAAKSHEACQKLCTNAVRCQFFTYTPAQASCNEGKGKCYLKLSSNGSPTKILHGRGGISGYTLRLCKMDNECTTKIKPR
Chain of Coagulation factor XI (P03951 388-625 limits assumed): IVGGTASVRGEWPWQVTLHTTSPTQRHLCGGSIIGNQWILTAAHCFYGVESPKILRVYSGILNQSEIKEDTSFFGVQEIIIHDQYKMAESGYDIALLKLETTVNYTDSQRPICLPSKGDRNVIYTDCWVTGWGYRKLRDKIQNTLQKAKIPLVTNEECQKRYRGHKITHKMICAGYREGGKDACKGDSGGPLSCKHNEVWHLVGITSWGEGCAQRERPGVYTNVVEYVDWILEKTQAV

Ki [2]: > 34.9 µM
Ki [3]: > 12.6 µM
Ki [4]: 23 nM
Ki [6]: 0.8 nM
Ki [7]: 0.6 nM
Ki [8]: > 10 µM
Ki [9]: 10 µM
Ki [10]: 21 nM
Cmax [12]: 2470 nM
Vd [13]: 0.7 L/kg
half-life [14]: 60 min
MRT [15]: 36 min
Structure (SMILES): NC[C@H]1CC[C@H](C(=O)N[C@@H](Cc2ccccc2)c2nc(-c3ccc4c(N)n[nH]c4c3)c(Cl)[nH]2)CC1.O=C(O)C(F)(F)F
2aPTT [1]: 1 µM
2PT [5]: >40 µM
2aPTT [11]: 2 µM
